According to article PMC10922391 (Cell chemical biology, 2023):

What was measured:
[1] = system: S. sanguinis harboring toxicity reporter; assay: Competence-coupled toxicity reporter growth assay; type: cell-based; conditions: 5-FOA final 1 mg/mL in THY; OD600 at 12 h; WT S. sanguinis + RT; n = 3
comCDE locus = assay: Luciferase reporter assay of comCDE locus activation; type: cell-based, S. sanguinis VMC66; conditions: PcomCDEluc reporter; for activity relative to each other / activity class of CSP derivatives: luminescence, 20 min, 37 °C
Procedure, shortened: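 Overnight VMC66 PcomCDEluc reporter culture diluted 1:10 and held 30 min at 37 °C, 5% CO2. 198 μL per well received 2 μL DMSO or serially diluted synthetic peptide. After 20 min at 37 °C, 5% CO2, luminescence was read on a plate reader. EC50 values were fitted from three independent experiments.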

S. sanguinis = assay: CSP-induced DNA transformation efficiency; type: cell-based; conditions: C+Y media
Procedure, shortened: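 Cultures grown in THY or C+Y (a chemically defined medium with 2.2 g/L yeast extract) at 37 °C, 5% CO2. Diluted culture (500 μL) mixed with 113 nM CSP and 10 ng target DNA (linear knockout cassette or blank plasmid). Incubated a further 90 min, then plated on THY with selective antibiotic. Colonies counted after two days. Mean of three independent replicates with standard deviation.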

Compound: O=C(O)c1[nH]c(=O)[nH]c(=O)c1F [5’-FOA, 5-Fluoroorotic acid]
- competence-coupled growth defect with toxicity reporter, WT [1]: could induce significant growth defect in WT S. sanguinis background

Compound: H-DLRGVPNPWGWIFG-OH
- potency of CSP analog lacking the C-terminal AA (comCDE locus; Figure S1): significantly less-potent

Compound: H-DLRGVPNPWGWIFGR-OH [15mer]
- transformation efficiency, C+Y vs THY (S. sanguinis): drop in transformation efficiency
- activity relative to each other / activity class of CSP derivatives (comCDE locus): similarly active

Compound: H-FWDLRGVPNPWGWIFGR-OH [17mer]
- activity relative to each other / activity class of CSP derivatives (comCDE locus): inactive

Compound: H-TFWDLRGVPNPWGWIFGR-OH [18mer]
- activity relative to each other / activity class of CSP derivatives (comCDE locus): inactive

Compound: H-WDLRGVPNPWGWIFGR-OH [16mer]
- activity relative to each other / activity class of CSP derivatives (comCDE locus): similarly active
